Compound activity from PubChem BioAssay.
TAAR1 antagonist – antagonists of human TAAR1; Q96RJ0; CHO RD-HGA16 TAAR1, Fluo-8 calcium fluorescence, antagonist; inhibition, % at 3 µM; actives 1.5% (n = 360,000);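 active = inhibition above a per-plate cutoff, the mean inhibition of test compounds on that plate plus 3 SD, cut at about 49% in these data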;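 note: 0% = DMSO plus EC80 beta-PEA response and 100% = DMSO alone without agonist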
Target sequence (Q96RJ0 whole entry, looked up): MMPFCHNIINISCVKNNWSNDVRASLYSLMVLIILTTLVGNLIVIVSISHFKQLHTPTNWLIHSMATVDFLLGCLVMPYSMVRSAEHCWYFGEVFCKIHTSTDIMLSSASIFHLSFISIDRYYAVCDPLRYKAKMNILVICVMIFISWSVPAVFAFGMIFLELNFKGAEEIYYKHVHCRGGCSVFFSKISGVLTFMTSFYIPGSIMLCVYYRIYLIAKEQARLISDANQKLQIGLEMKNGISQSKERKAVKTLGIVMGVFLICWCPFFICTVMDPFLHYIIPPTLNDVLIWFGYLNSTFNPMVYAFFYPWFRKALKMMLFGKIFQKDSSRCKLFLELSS
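Test system – hTAAR1-expressing CHO RD-HGA16 cells, Gα16-coupled · Also added – β-PEA at EC80 concentration, post-compound challenge · Compound – 3 µM, single point · Incubation – dye loading 75 min at 37 °C, then 30 min room temperature · Measured by – Fluo-8 intracellular calcium dye fluorescence, real-time kinetic reads · Benchmarks – vehicle and agonist controls · Replicates – singlicate, one well per test compound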
TAAR1 ag – human TAAR1 agonism | Q96RJ0 | CHO RD-HGA16 TAAR1, Fluo-8 calcium fluorescence; vehicle wells 0%, saturating PEA agonist 100% | activation, % at 3 µM | actives 0.99% (n = 360,000) | AID 624467;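 active = activation above the mean activation of all test compounds in the run plus 3 SD, cut at about 38% in these data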
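test system = CHO RD-HGA16 cells carrying human TAAR1 plus Gα16 | schedule = 17-24 h seeding, 75 min 37 °C dye, 30 min RT | compound dosing = 3 µM single concentration | control set = DMSO and PEA EC100 | replicates = n 1 | signal = Fluo-8 fluorescence, 5 s baseline then 140 s kinetic read | measure = percent activation vs PEA EC100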
GPR7 antag – antagonists of human GPR7 (neuropeptides B/W receptor 1); P48145; GPR7-expressing cells, fluorescence antagonist assay; inhibition, % at 4.4 µM; actives 1.1% (n = 290,000); AID 1861; in the data active = inhibition above about 16%, passing the limit was not always enough;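 note: cells stimulated with the agonist NPW; 0% = agonist with vehicle and 100% = vehicle without agonist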
Target sequence (P48145 whole entry, looked up): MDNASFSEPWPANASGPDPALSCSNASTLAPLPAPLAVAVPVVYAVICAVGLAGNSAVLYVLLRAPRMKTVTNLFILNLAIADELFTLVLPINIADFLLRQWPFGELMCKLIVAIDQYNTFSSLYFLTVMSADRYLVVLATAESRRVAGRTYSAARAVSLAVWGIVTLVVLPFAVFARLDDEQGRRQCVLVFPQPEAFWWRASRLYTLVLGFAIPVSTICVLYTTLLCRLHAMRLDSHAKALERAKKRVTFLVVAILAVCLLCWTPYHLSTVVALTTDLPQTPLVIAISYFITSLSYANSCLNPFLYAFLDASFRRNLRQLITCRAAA
LANA-H2B inh – blocks KSHV LANA binding to histone H2A/H2B; Q9QR71; cell-free LANA-H2A/H2B peptide, fluorescence polarization; inhibition, % (concentration not given with the values); actives 0.6% (n = 320,000); in the data active = inhibition mostly above about 10%, no sharp cut-off; inactive = mostly below about 6.7%
zfTRPN1 agonist – zebrafish TRPN1 (NompC) channel agonism. HEK293 zebrafish TRPN1-YFP, Fluo-8 calcium fluorescence; 100% = response to 87 µM carbachol. actives 0.18% (n = 220,000). activation, % at 3 µM. AID 1424;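 active = activation above its plate's cutoff, the mean activation of test wells on that plate plus 3 SD, cut at about 19% in these data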;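 note: 0% = DMSO alone and 100% = 87 µM carbachol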
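System: zebrafish TRPN1-YFP in HEK293 cells / Dosing: 3 µM single point / Timing: dye loading 1 h at 37 °C, then 30 min room temperature / Signal: Fluo-8 calcium fluorescence, excitation 470-495 nm, emission 515-575 nm / Read-out basis: percent activation from peak over basal fluorescence ratio, control-normalized / Control set: high carbachol 87 µM, low DMSO alone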
TRPML3 agonist – activates the human TRPML3 channel; Q8TDD5; HEK293 TRPML3-YFP, Fluo-8 calcium fluorescence; 100% = the carbachol control signal; activation, % at 3 µM; actives 0.29% (n = 220,000);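 active = activation above its plate's cutoff, the mean activation of the plate's test wells plus 3 SD, cut at about 12% in these data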;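 note: 0% = DMSO only wells and 100% = carbachol wells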
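Test system: TRPML3-YFP stable HEK293 cells. Doses: single point at 3 µM. Incubation: dye loading 1 h 37 °C then 30 min ambient, 125 s read. Signal: Fluo-8 calcium dye fluorescence, ex 470-495, em 515-575 nm. Measure: percent activation from peak-to-basal fluorescence ratio, scaled between DMSO and carbachol.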
GPR7 antag cf – confirmation of human GPR7 antagonists | shares compounds with GPR7 antag | GPR7-expressing cells, calcium fluorescence antagonist mode | inhibition, % at 4.4 µM | actives 52% (n = 2,400); in the data active = inhibition above about 24%;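 note: stimulated with the GPR7 agonist NPW; 0% = agonist plus vehicle and 100% = vehicle alone without agonist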
MCHR1 antagonist – counter-screen for GPR7 antagonists: antagonists of human MCHR1 | shares compounds with GPR7 antag | MCHR1-expressing cells, fluorescence antagonist assay | actives 62% (n = 2,400) | inhibition, % at 4.4 µM | AID 2148; in the data active = inhibition above about 22%;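 note: 0% = vehicle with agonist and 100% = vehicle without agonist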
Numbers without * were called inactive; · = no result given. Compounds with a hit are over-represented: about 3.4% of the library has one in this group of screens.

SMILES | TAAR1 antagonist | TAAR1 ag | GPR7 antag | LANA-H2B inh | zfTRPN1 agonist | TRPML3 agonist | GPR7 antag cf | MCHR1 antagonist
COC(=O)c1ccc(-c2nc3cc(N)ccc3o2)cc1 | 10 | 8 | 61* | -2 | 0 | 1 | -12 | 18
CN(CC(=O)Nc1ccccc1Br)C(=O)CCc1ccccc1 | -12 | 3 | 23* | -1 | · | · | 2 | -9
Cc1ccc2nc(N3CCN(C)CC3)c(C#N)cc2c1 | -1 | 24 | -11 | 1 | 0 | 1 | · | ·
O=C(Nc1cccnc1)c1cc(-c2cccc(Cl)c2)on1 | 1 | 4 | 23* | 4 | · | · | 23 | 43*
CCOc1cc(CNC(C)(C)CO)cc(Br)c1OCc1ccc(Cl)cc1Cl | 12 | 17 | 46* | -4 | 2 | 2 | 67* | 78*
CC1=NN(C(C#N)c2ccccc2)C(c2ccccc2)C1 (stereo not given) | 8 | -1 | 37* | -3 | 0 | 1 | 5 | -2
C[C@@H]1CN([C@H](C)CO)C(=O)CCCn2nncc2CO[C@@H]1CN(C)S(=O)(=O)c1ccc2c(c1)OCCCO2 | 1 | 5 | · | · | · | · | · | ·
COc1ccc(OC)c(C2(O)CSC(=Nc3cccnc3)N2Cc2ccco2)c1 (stereo not given) | 10 | 10 | 5 | -1 | -3 | -2 | · | ·
COc1ccc2nc(C)cc(N3CCOCC3)c2c1 | 15 | 6 | 22* | 8 | 0 | 1 | -11 | -6
COc1ccc(NC(=O)/C(Cl)=C(/Cl)S(=O)Cc2ccccc2Cl)cn1 (stereo not given) | · | · | 40* | · | 3 | 1 | 76* | 91*
O=C(Nc1ccc2c(c1)OCO2)c1cc(C2CCCCN2C(=O)CCCc2ccccc2)on1 (stereo not given) | 21 | 9 | · | · | · | · | · | ·
O=C(CCc1ccccc1)N/N=C/c1cc(Br)ccc1O | 15 | 5 | -3 | 2 | 0 | 1 | · | ·
CCC1NC(=O)c2cc3ccccc3cc2-n2c1nc1cc(OC)c(OC)cc1c2=O (stereo not given) | -4 | 9 | · | · | · | · | · | ·
COc1cc(-c2cc(=O)c3ccc(O)cc3o2)cc(OC)c1OC | 2 | 1 | · | · | · | · | · | ·
O=C(NCc1cccc(Cl)c1)c1ccc(-c2csnn2)cc1 | 20 | 1 | 25* | 1 | 0 | -1 | 15 | 12
Cc1ccccc1NC(=O)C1CCCN(c2ncnc3onc(-c4ccc(F)cc4)c23)C1 (stereo not given) | -7 | -1 | 28* | -1 | · | · | 28* | 15
C=C(CCC(=O)c1ccccc1)C(=O)c1ccccc1 | 0 | 0 | 46* | 9 | 0 | 0 | 86* | 78*
Cc1ccccc1NC(=O)CSCc1nc(N)nc(Nc2ccccc2C)n1 | 5 | 4 | 21* | 1 | 0 | 0 | -2 | 6
COc1ccc(C(=O)N2CCC[C@@H]2C(=O)N2CCC[C@@H]2C(=O)NCc2ccccc2)cc1F | -10 | 3 | · | · | · | · | · | ·
CC1(C)Cc2c(C#N)c(N)n(-c3ccccc3)c(=S)c2CO1 | -18 | 5 | 92* | 4 | 0 | 1 | -3 | -7
Cc1cccc2cc(CN(CCCN(C)C)C(=S)NCCc3ccccc3)c(=O)[nH]c12 | 16 | 29 | 31* | -7 | 6 | 4 | 49* | 30*
CCc1cccc(CC)c1NC(=O)COC(=O)C1(c2ccc(Cl)cc2)CCCC1 | 2 | -1 | 42* | · | -1 | 1 | 36* | 51*
Cc1cccc2cc3c(nc12)SC(=NCC1CCCO1)N(Cc1ccco1)C3 (stereo not given) | · | · | 22* | 4 | 1 | 2 | 13 | 60*
COC(=O)c1cc(NC(=O)c2ccc(-c3ccccc3)cc2)ccc1Cl | 22 | 7 | 8 | 7 | -1 | 0 | · | ·
C#CCN1C=C(C(=O)OCC)C(C)N(Cc2ccccc2I)S1(=O)=O (stereo not given) | 13 | 4 | · | · | · | · | · | ·
SMILES | TAAR1 antagonist | TAAR1 ag | GPR7 antag | LANA-H2B inh | zfTRPN1 agonist | TRPML3 agonist | GPR7 antag cf | MCHR1 antagonist
C/C(CC(=O)Nc1ccc(N(C)C)cc1)=N\NC(=O)c1ccc([N+](=O)[O-])cc1 | -4 | 0 | 27* | -4 | · | · | 7 | 2
CCc1ccc(-n2c(SCC(=O)N3Cc4ccccc4CC3C(=O)O)nnc2-c2ccncc2)cc1 (stereo not given) | -16 | 1 | 21* | -1 | -1 | -1 | 3 | -2
Cc1nc2cc(C(=O)O)ccc2n1-c1ccc(F)cc1F | 0 | 2 | -13 | 3 | 0 | 1 | · | ·
COc1ccc(OC(=O)c2cc3cc(Cl)ccc3oc2=O)cc1 | 3 | 1 | 46* | 0 | · | · | -9 | -2
O=C(CCn1c(=O)oc2ccccc21)Nc1ccc(N2CCOCC2)cc1 | -7 | -2 | -3 | -7 | · | · | · | ·
Cc1noc(C)c1S(=O)(=O)N1CCCc2nc(-c3ccccc3)ccc21 | -1 | 0 | · | · | · | · | · | ·
CC(=O)Oc1ccc2c(=O)c(-c3ccccc3)c(C)oc2c1 | 5 | -2 | 1 | -4 | 0 | 1 | · | ·
O=C(CSc1nc(C(F)(F)F)cc(=O)[nH]1)Nc1cccc2ccccc12 | -16 | 6 | · | -2 | · | · | · | ·
Oc1c(Br)cc(Br)cc1C=NCc1ccccc1 | 19 | 9 | 0 | 4 | 2 | 1 | · | ·
O=C(Nc1ccccc1)c1nc[nH]c1C(=O)N1CCc2ccccc2C1 | 8 | 4 | · | 2 | · | · | · | ·
O=C(/C=C/c1ccc(OCCCF)cc1)Nc1ccnc(-c2ccncc2)n1 | 16 | 11 | -19 | -7 | 9 | 3 | · | ·
COc1ccc(CN2C(=O)c3ccccc3C2C(=O)NC2CCCCCC2)c(OC)c1 (stereo not given) | 12 | 0 | 33* | · | 0 | 0 | 21 | 34*
NC(CO)c1csc(Nc2ccc(C(=O)c3ccccc3)cc2)n1 (stereo not given) | 5 | 1 | · | · | · | · | · | ·
COc1ccc(C=O)cc1CSc1nnc(COc2cccc3cccnc23)o1 | 21 | 14 | 24* | 1 | 4 | 0 | 10 | 27*
COC(=O)COc1ccc(-c2ccccc2)cc1C=O | 6 | 4 | 31* | 7 | -1 | 0 | 17 | 38*
CCC(C)(C(=O)NC1CCCC1)N(Cc1ccco1)C(=O)c1ccc2c(c1)OCO2 (stereo not given) | -4 | 4 | 31* | 2 | -1 | -1 | 37* | 20
Cc1cc(C)cc(NC(=O)c2oc3ccccc3c2COc2ccccc2)c1 | -16 | 2 | 7 | 1 | 0 | 1 | · | ·
O=C(CN1C(=O)NC2(CCc3ccccc32)C1=O)Nc1ccc(Br)cc1F (stereo not given) | -8 | 28 | · | · | · | · | · | ·
COC(=O)C1=C(C)N(Cc2ccccc2)C(=NCc2cccc(C(F)(F)F)c2)N[C@H]1c1cccc(F)c1 | 34 | 42* | 38* | 4 | · | · | 70* | 71*
